ChEMBL document CHEMBL1125907, “Folate analogues. 34. Synthesis and antitumor activity of non-polyglutamylatable inhibitors of dihydrofolate reductase” (J Med Chem, 1991)

What was measured:
Dihydrofolate reductase = molecular target: T1, Dihydrofolate reductase (Homo sapiens, UniProt P00374); test: Compound was tested for its inhibitory activity on Recombinant Human Dihydrofolate Reductase.
T1 sequence (P00374 whole entry): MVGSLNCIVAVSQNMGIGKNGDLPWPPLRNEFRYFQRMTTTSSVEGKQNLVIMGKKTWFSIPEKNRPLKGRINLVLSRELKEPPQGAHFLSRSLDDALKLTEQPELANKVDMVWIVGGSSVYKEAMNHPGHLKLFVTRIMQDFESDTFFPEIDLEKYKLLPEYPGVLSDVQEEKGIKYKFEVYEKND

CCRF-CEM [1] = test: (§1) Relative activity when compared to the activity of aminopterin in CCRF-CEM Human leukemia cell at a concentration of 50 uM; type: functional
In short: (§2)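 Used purified folylpolyglutamate synthetase (FPGS) isolated from CCRF-CEM human leukemia cells. Each compound was tested as an alternative substrate. Activity was read as [3H]glutamate incorporation and expressed relative to aminopterin as reference substrate at 50 μM. Test compounds were examined at concentrations up to 200 μM.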

H35R0.3 [2] = test: Compound was tested for its inhibitory activity in tumor cell growth in H35R cells; type: functional, cell-based; details: Rattus norvegicus
H35R0.3 [3] = test: Compound was tested for its inhibitory activity in tumor cell growth in H35 hepatoma cells; type: functional, cell-based; details: Rattus norvegicus
H35R0.3 [4] = test: Compound was tested for inhibition of folinic acid transport in H35 Hepatoma cells.; type: functional, cell-based; details: Rattus norvegicus
H35R0.3 [5] = test: Compound was tested for growth inhibition of H35 Hepatoma cells.; type: functional, cell-based; details: Rattus norvegicus
In short: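 H35 hepatoma cells grown 24 h, then exposed to compound for a 6-h pulse (24–30 h); growth read as cell counts after 72 h in culture medium.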

Manca = test: Compound was tested for its inhibitory activity manca tumor cell growth; type: functional, cell-based; details: Homo sapiens
CCRF-CEM [6] = test: Compound was tested for its inhibitory activity in tumor cell growth in CCRF-CEM in human.; type: functional, cell-based
[7] = molecular target: T2, Folylpolyglutamate synthase, mitochondrial (Homo sapiens, UniProt Q05932); test: Compound was evaluated for the inhibition of Folyl-polyglutamate synthase in CCRF-CEM Human leukemia cell.
T2 sequence (Q05932 whole entry): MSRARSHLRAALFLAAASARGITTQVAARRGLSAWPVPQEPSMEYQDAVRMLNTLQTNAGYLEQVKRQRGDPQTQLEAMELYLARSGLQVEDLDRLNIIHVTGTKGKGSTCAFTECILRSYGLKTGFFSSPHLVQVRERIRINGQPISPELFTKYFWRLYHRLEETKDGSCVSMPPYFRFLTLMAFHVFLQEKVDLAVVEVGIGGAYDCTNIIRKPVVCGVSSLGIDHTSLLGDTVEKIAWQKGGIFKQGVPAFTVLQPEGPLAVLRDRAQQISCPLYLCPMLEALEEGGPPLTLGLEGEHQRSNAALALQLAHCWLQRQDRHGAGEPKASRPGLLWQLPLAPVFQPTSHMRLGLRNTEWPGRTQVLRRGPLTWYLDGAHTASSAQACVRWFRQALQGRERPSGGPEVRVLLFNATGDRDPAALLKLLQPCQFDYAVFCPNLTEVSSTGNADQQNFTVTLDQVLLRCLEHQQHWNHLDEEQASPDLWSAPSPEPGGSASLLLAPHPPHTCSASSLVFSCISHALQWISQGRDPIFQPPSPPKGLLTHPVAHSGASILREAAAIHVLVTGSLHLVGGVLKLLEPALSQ
In short: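 Purified folylpolyglutamate synthetase from CCRF-CEM human leukemia cells, with 50 µM aminopterin as substrate. Increasing amounts of test compound were added to the assay mixture. Activity was read as [3H]glutamate incorporation, and inhibition was expressed as IC50.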

CCRF-CEM [8] = test: Relative activity when compared to the activity of aminopterin in CCRF-CEM Human leukemia cell at a concentration of 200 uM; type: functional; in short: as §2
H35R0.3 [9] = test: Compound was tested for inhibition of folinic acid transport in H35 Hepatoma cells; No Inhibition at 50 uM; type: functional, cell-based, Rattus norvegicus
CCRF-CEM [10] = test: as §1; type: functional; remark: listed apart in the source
In short: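 Purified folylpolyglutamate synthetase from CCRF-CEM human leukemia cells; substrate activity measured as [3H]glutamate incorporation with compound up to 200 μM, expressed relative to aminopterin at 50 μM.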

Structure (SMILES)	IC50 (Dihydrofolate reductase) [nM]	Relative activity (CCRF-CEM [1])	IC50 (H35R0.3 [2]) [nM]	IC50 (H35R0.3 [3]) [nM]	IC50 (H35R0.3 [4]) [nM]	IC50 (H35R0.3 [5]) [nM]	IC50 (Manca) [nM]	IC50 (CCRF-CEM [6]) [nM]	IC50 [7] [nM]	Relative activity (CCRF-CEM [8])	IC50 (H35R0.3 [9])	Relative activity (CCRF-CEM [10])
Nc1nc(N)c2nc(CCc3ccc(C(=O)N[C@@H](CCC(=O)O)C(=O)O)cc3)cnc2n1	4.1	60	–	–	–	–	–	–	–	–	–	–
C=C(CC(NC(=O)c1ccc(CCc2cnc3nc(N)nc(N)c3n2)cc1)C(=O)O)C(=O)O (stereo not drawn)	8.8	–	18400	39	5500	> 20000	9.9	13	> 200000	<2	–	–
CN(Cc1cnc2nc(N)nc(N)c2n1)c1ccc(C(=O)NC(C(=O)O)C(O)CC(=O)O)cc1 (stereo not drawn)	5.3	<3	5600	85	–	–	48	–	> 200000	–	No inhibition	–
C=C(CC(NC(=O)c1ccc(C(CC)Cc2cnc3nc(N)nc(N)c3n2)cc1)C(=O)O)C(=O)O (stereo not drawn)	5.8	–	14000	6.3	1500	14000	3.8	7.4	118000	<1	–	–
C=C(CC(NC(=O)c1ccc(N(C)Cc2cnc3nc(N)nc(N)c3n2)cc1)C(=O)O)C(=O)O (stereo not drawn)	6.4	–	21000	16	7000	3900	26	30	> 200000	<1	–	–
Nc1nc(N)c2nc(CCc3ccc(C(=O)NC(C(=O)O)C(O)CC(=O)O)cc3)cnc2n1 (stereo not drawn)	5.9	<3	–	–	–	–	29	–	> 50000	–	–	–
Nc1nc(N)c2nc(CNc3ccc(C(=O)N[C@@H](CCC(=O)O)C(=O)O)cc3)cnc2n1 [AMINOPTERIN]	–	–	–	–	–	–	–	–	–	–	–	100
CN(Cc1cnc2nc(N)nc(N)c2n1)c1ccc(C(=O)N[C@@H](CCC(=O)O)C(=O)O)cc1 [METHOTREXATE]	–	–	–	–	18000	85	–	–	–	–	–	–
